# CHO parental Ca = signal in parental CHO cells, OX1R antagonist counter-screen | inhibition, % at 5.6 µM | 330,000 tested, 0.63% active | parental CHO-K1, ATP-induced calcium, Fluo-8 fluorescence;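 active means inhibition above that plate's mean sample inhibition plus 3 SD, cut at about 26% in these data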;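 further: 0% = ATP-challenged DMSO wells and 100% = DMSO wells without ATP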
#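 material = parental CHO cells | also added = ATP as calcium-mobilizing challenge | dosing = single point at 5.6 µM | detection = intracellular calcium via Fluo-8 no-wash fluorescent dye | read-out = % inhibition | benchmarks = low control ATP plus DMSO, high control DMSO only | repeats = one well per compound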
# TRPML3 agonist = activates the human TRPML3 channel. 220,000 tested, 0.29% active. activation, % at 3 µM. AID 1448. HEK293 TRPML3-YFP, Fluo-8 calcium fluorescence; 100% = the carbachol control signal;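 active means activation above its plate's cutoff, the mean activation of the plate's test wells plus 3 SD, cut at about 12% in these data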;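 further: 0% = DMSO only wells and 100% = carbachol wells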
#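 Material: TRPML3-YFP stable HEK293 cells | Dosing: One concentration, 3 µM nominal, 0.3% DMSO | Timing: 125 s total fluorescence read per well | Technique: Fluo-8 calcium dye fluorescence, ex 470-495, em 515-575 nm | Measure: Percent activation from peak-to-basal fluorescence ratio, scaled between DMSO and carbachol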
# OX1R antag-1 = antagonists of human orexin 1 receptor (OX1R) | OX1R-expressing cells, FRET antagonist read-out | inhibition, % at 6.6 µM | 330,000 tested, 1.8% active | AID 485270; in the data active means inhibition mostly above about 38%, no sharp cut-off; inactive means mostly below about 40%;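 further: 0% = agonist challenge alone and 100% = reference antagonist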
# Target sequence (O43613 whole entry, looked up): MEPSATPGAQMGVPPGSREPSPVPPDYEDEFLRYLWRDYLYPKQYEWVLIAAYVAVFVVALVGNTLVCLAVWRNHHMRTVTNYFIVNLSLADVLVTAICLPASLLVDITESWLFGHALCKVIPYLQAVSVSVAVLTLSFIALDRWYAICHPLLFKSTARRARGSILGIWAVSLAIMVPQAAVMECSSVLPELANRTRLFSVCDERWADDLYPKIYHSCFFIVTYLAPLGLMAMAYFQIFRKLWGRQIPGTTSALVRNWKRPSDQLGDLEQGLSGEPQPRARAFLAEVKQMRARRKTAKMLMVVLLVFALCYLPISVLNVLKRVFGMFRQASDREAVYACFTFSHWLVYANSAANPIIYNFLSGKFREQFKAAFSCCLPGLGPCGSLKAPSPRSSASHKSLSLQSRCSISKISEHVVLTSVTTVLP
# OX1R antag-2 = human HCRTR1 antagonism; 330,000 tested, 0.43% active; CHO/OX1R cells, Fluo-8 calcium fluorescence, orexin A; O43613; inhibition, % at 5 µM;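 active means inhibition above its plate's threshold, mean inhibition of all tested compounds on the plate plus 3 SD, cut at about 37% in these data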;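 further: 0% = orexin A challenge wells and 100% = SB-334867-A antagonist wells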
# TRPN1 ag = agonists of zebrafish TRPN1 channel; 220,000 tested, 0.18% active; AID 1424; HEK293 zebrafish TRPN1-YFP, Fluo-8 calcium fluorescence; 100% = response to 87 µM carbachol; activation, % at 3 µM;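 active means activation above its plate's cutoff, the mean activation of test wells on that plate plus 3 SD, cut at about 19% in these data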;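 further: 0% = DMSO alone and 100% = 87 µM carbachol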
#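 Assay system: Zebrafish TRPN1-YFP in HEK293 cells | Incubation: Dye loading 1 h at 37 °C, then 30 min room temperature | Measured by: Kinetic Fluo-8 fluorescence, ex 470-495, em 515-575 nm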
# Active calls of the source: *; . = no result given. Shown are actives, neighbours in structure and some others; about 2.5% of the full set was active somewhere.
SMILES,CHO parental Ca,TRPML3 agonist,OX1R antag-1,OX1R antag-2,TRPN1 ag
C/C(=N\N1CCN(Cc2ccc(Cl)cc2)CC1)c1ccc([N+](=O)[O-])cc1,-6,1,54,-5,2
CN(C)c1ccc(N=Nc2ccccc2C(=O)OCC(=O)N(C)c2ccccc2)cc1,34*,1,21,1,1
COCCN(CCOC)C(=O)COC(=O)c1cc([N+](=O)[O-])ccc1Cl,-11,1,48*,-4,1
Cc1nnc(N2C(=O)c3cccc4cccc(c34)C2=O)s1,9,1,59*,-5,0
Cc1ccc(-c2cc(C(F)(F)F)n3ncc(C(=O)O)c3n2)cc1,.,0,.,.,1
Cc1ccc(N(CC(=O)NCc2ccc3c(c2)OCO3)S(=O)(=O)c2c(C)noc2C)cc1,-20,0,60*,-8,-1
CCN(CC)Cc1c(O)ccc2c(-c3ccccc3)cc(=O)oc12,-16,1,61*,-29,1
c1ccc(Nc2nc3ccccc3n3cnnc23)cc1,-2,1,59*,5,-1
COc1ccc(C2(C)NC(=O)N(CC(=O)c3cc(C)n(C4CC4)c3C)C2=O)cc1 (centres undefined),26,.,4,52*,.
CN(C)CCCNC(=S)NCC(c1ccc(Cl)cc1Cl)c1c[nH]c2ccccc12 (centres undefined),43*,.,2,39*,.
O=C(NCCc1nnc2ccc(NCC3CCCO3)nn12)c1ccccc1 (centres undefined),-3,0,0,-17,2
CC(C)(CC(=O)O)CC(=O)N1CCN(c2cc(C(F)(F)F)nc3ccccc23)CC1,-4,.,3,-8,.
Cc1ccc(Cl)cc1NC(=O)CC(O)(C(F)(F)F)C(F)(F)F,5,13*,34,24,20*
N/C(=N\OC(=O)c1ccc([N+](=O)[O-])cc1Cl)c1ccccn1,-16,.,54*,-28,.
O=c1cc(-c2ccccc2Cl)oc2c(NS(=O)(=O)c3cccs3)ccc(O)c12,-11,.,73*,16,.
CCOC(=O)NC(=O)/C(C#N)=C\Nc1ccc(Cl)cc1Cl,-8,0,6,-13,0
O=C(c1c[nH]c(C(=O)C(Cl)(Cl)Cl)c1)c1ccc(F)cc1Cl,0,0,6,-17,0
CSc1ccc(S(=O)(=O)NCC(=O)OC2CCOC2=O)cc1[N+](=O)[O-] (centres undefined),3,.,66*,-13,.
CC(C)(C)[C@@H]1C=C(C(=O)O)[C@H](c2ccc(Cl)cc2)N1S(=O)(=O)c1ccccc1,4,.,5,10,.
CCc1cccc(CC)c1NC(=O)C(CC)Sc1nc2ccncc2[nH]1 (centres undefined),-3,.,26,-22,.
CCOc1cc(S(=O)(=O)Nc2ccc(CC)cc2)ccc1Cl,42*,0,12,-3,3
CCOc1ccccc1N(C)C(=O)c1ccc2c(=O)n3c(nc2c1)CCCCC3,-15,.,-2,-17,.
Cc1ccc(-c2noc(CSc3nnnn3C3CCCCC3)n2)cc1,38*,0,10,-16,-1
O=C1/C(=C\c2c(NCCOCCO)nc3ccccn3c2=O)SC(=S)N1Cc1ccco1,34*,.,-6,37,.
COc1cccc(CC2(CO)CCCN(Cc3c(C)cc(C)cc3-n3cccn3)C2)c1 (centres undefined),-13,0,8,-34,-2
SMILES,CHO parental Ca,TRPML3 agonist,OX1R antag-1,OX1R antag-2,TRPN1 ag
CNC(=O)c1cc(Oc2ccc(NC(=O)Nc3ccc(Cl)c(C(F)(F)F)c3)cc2)ccn1,19,.,47*,39,.
CCOC(=O)Cc1csc(N/N=C\c2ccccc2OC)n1,-7,.,11,-16,.
CCN1/C(=C\C(=S)Nc2ccccc2)Sc2ccccc21,-9,0,10,-27,0
CC(C)n1cnc2c(NCc3ccccc3)cc(N[C@H](C)CO)cc21,-12,.,75*,6,.
COc1ccc(CN(CCc2ccccc2)Cc2ccccc2)cc1OC,-50,.,60*,-40,.
Cc1nc(C(=O)NCCC(C)C)sc1C1(C)CC(c2ccccc2)=NO1 (centres undefined),-10,.,42,-24,.
O=C1N=C(O)CN1/N=C/c1ccc(-c2ccc([N+](=O)[O-])cc2)o1,-20,.,59*,-13,.

# Source: PubChem
